Only some compounds are listed: those with a hit (about 1% of all), similar ones and a draw of the others.
PvdQ acylase – P. aeruginosa PvdQ acylase inhibition; purified PvdQ acylase, fluorescence plate reader; inhibition, % at 10 µM; actives 0.063% (n = 340,000); in the data active = inhibition above about 30%, passing the limit was not always enough; inconclusive = no clear call, values can overlap the other calls;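 also: 0% = vehicle neutral wells and 100% = reference inhibitor wells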
PDI turbidity – PDI (human) enzyme inhibition; inhibition, % at 10 µM; P07237; AID 588391; PDI insulin aggregation turbidity, A650, 90 min; actives 0.052% (n = 350,000);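 active = mean inhibition across replicates of 30% or more, whatever share of single replicates reach that level; inconclusive = mean inhibition below 30% while every single replicate reaches 30%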
PglD DTNB – inhibitors of Campylobacter jejuni PglD acetyltransferase | purified PglD enzyme, DTNB colorimetric CoA detection | inhibition, % at 12.5 µM | actives 0.098% (n = 360,000) | AID 602405; in the data active = inhibition above about 16%, passing the limit was not always enough; inconclusive = no clear call, values can overlap the other calls
ERp5 block – inhibitors of human ERp5; ERp5 insulin aggregation, absorbance 650 nm, 90 min; actives 0.05% (n = 350,000); inhibition, % at 9.99 µM;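 active = mean replicate inhibition above about 25%, with every replicate also reaching it, limit read from the data, passing the limit was not always enough; inconclusive = only one of those two criteria met; inactive = neither criterion met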
Target sequence (Q15084 whole entry, looked up): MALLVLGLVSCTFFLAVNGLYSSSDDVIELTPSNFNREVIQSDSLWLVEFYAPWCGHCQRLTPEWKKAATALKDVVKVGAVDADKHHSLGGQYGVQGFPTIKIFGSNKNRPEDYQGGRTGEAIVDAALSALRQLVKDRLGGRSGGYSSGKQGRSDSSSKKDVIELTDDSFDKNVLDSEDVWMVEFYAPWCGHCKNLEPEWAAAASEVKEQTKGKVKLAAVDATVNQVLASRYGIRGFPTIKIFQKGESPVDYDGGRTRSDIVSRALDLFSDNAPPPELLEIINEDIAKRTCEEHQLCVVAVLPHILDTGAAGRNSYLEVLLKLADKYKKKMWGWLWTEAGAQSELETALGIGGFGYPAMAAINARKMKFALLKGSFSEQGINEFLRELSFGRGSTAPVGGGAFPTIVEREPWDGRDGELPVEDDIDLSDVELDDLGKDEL
VIM-2 inhibitor – blocks Pseudomonas aeruginosa VIM-2 metallo-beta-lactamase; AID 1527; inhibition, % at 5.6 µM; purified VIM-2, nitrocefin hydrolysis, epi-absorbance fluorescence; actives 0.89% (n = 290,000);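 active = inhibition above the mean of all tested compounds plus 3 SD, cutoff set per screening run, cut at about 7.5% in these data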;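 also: red hydrolysis product quenches plate fluorescence so inhibitors raise well fluorescence; 0% = enzyme with DMSO and 100% = DMSO without enzyme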
IMP-1 inh – blocks Pseudomonas aeruginosa IMP-1 metallo-beta-lactamase; purified IMP-1, nitrocefin hydrolysis, epi-absorbance fluorescence; inhibition, % at 5.6 µM; actives 0.45% (n = 290,000); AID 1556;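 active = inhibition above the mean plus 3 SD of all compounds in the same screening run, cut at about 4.5% in these data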;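 also: 0% = IMP-1 with DMSO and 100% = DMSO wells lacking enzyme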
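System: purified recombinant IMP-1 beta-lactamase. Medium: Zinc- and detergent-supplemented HEPES buffer, pH 7.1. Compound: one 5.6 µM dose […]. Schedule: 15 min preincubation plus 25 min reaction at 25 °C. Technique: Epi-absorbance fluorescence, 480 nm excitation, 530 nm emission.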
PglD inh SP – PglD (C. jejuni) inhibition confirmation | inhibition, % at 20 µM | AID 743156 | Purified C. jejuni PglD, DTNB absorbance 412 nm | shares compounds with PglD DTNB | 320 tested, under 10 active;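 active = mean inhibition across replicates of at least 20% with every single replicate also at 20% or more; inconclusive = mean inhibition at least 20% but some replicate falls below 20%; inactive = mean inhibition under 20% and not all replicates reach it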;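 also: initial rate of CoA release by acetyl transfer from AcCoA to the UDP-4-amino sugar; 0% = median of neutral control wells and 100% = median of positive control wells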
An asterisk follows results filed as active; ? = inconclusive; · = no result given.

SMILES	PvdQ acylase	PDI turbidity	PglD DTNB	ERp5 block	VIM-2 inhibitor	IMP-1 inh	PglD inh SP
CCN(CC)CC(=O)Nc1sc(C)cc1C(=O)c1ccc(C)cc1	-7	6	22*	0	-2	-3	11
Cc1cccc(N(Cc2cc3ccccc3[nH]c2=O)C(=O)c2ccco2)c1C	2	4	32*	·	·	·	3
Cc1nc(N(C)C)c2sc(=S)n(-c3ccccc3)c2n1	-18	-6	-4	1	-2	-1	·
O=C(O)CC/C(=N\NC(=O)CNC(=O)/C=C/c1ccccc1)c1ccccc1	-2	0	26*	-1	0	-2	2
O=C(O)C[C@H]1C[C@H]2c3cc(NC(=O)CC4CC4)ccc3O[C@H]2[C@@H](CO)O1	·	·	1	-3	·	·	·
CCn1cc(C(=O)NCCCN2CCCC(C)C2)c(=O)c2cc(S(=O)(=O)N3CCOCC3)ccc21 (stereo unspecified)	-22	0	24*	1	0	-3	8
Cc1ccc(S(=O)(=O)Nc2ccc3c(c2)C(=O)N([C@H](C)CO)C[C@H](C)[C@H](CN(C)C(=O)CCC(F)(F)F)OCCCC[C@@H](C)O3)cc1	·	·	7	-5	·	·	·
O=C1CSCN1c1ccc(Cl)cc1	-1	-3	83*	1	-4	-3	9
CN1C(=O)c2cc(NC(=O)c3cscn3)ccc2OC[C@H]2O[C@H](CC(=O)NCC3CC3)CC[C@H]21	·	·	0	·	·	·	·
COc1cc(CC(=O)NCc2ccco2)cc(OC)c1OC	-6	1	22*	·	-2	-1	-1
CCN(CC)C(=O)c1ccccc1NC(=O)c1ccccc1	7	6	29*	3	-1	0	0
O=C(N/C(=C/c1ccc(Br)cc1)C(=O)N1CCCC1)c1cccs1	0	4	·	1	-2	1	·
CCOC(=O)C1CCCN(C2CC(=O)N(c3ccccc3)C2=O)C1 (stereo unspecified)	-2	-3	27*	5	-2	-3	-3
CCc1ccc(NC(=O)Cc2ccc(OC)cc2)cc1	·	·	·	·	-2	0	·
CCCN1CCN(CCCNC(=O)CCCn2nc(C)c3sc4ccccc4c3c2=O)CC1	-5	-7	-7	-1	5	-1	·
CCC(=O)C1=C(O)C(c2cccc(Oc3ccccc3)c2)CCC1=O (stereo unspecified)	5	14	28*	0	-3	-2	1
CSc1nnc2c(n1)OC(C)N(C(=O)c1ccccc1)c1ccccc1-2 (stereo unspecified)	8	-2	-3	·	-2	-5	·
C=CCc1c(OC)ccc2c1c(S(=O)(=O)c1ccc(C)cc1)cn2COC	-2	-1	22*	7	0	-2	1
CC[C@]12c3[nH]c4cc(-c5ccco5)ccc4c3CCN1C(=O)[C@@H](CC(=O)NCc1ccco1)C[C@@H]2C(=O)N1CCN(C(=O)C2CC2)CC1	-9	14	-3	1	·	·	·
O=C(O)C1CCN(C(=O)COc2ccc3c4c(c(=O)oc3c2)CCCC4)CC1	2	·	-5	7	0	0	·
COc1cc2cc(CCCOC(=O)c3ccc(C(F)(F)F)cc3)oc(=O)c2cc1OC	-2	-5	35*	2	·	·	6
COc1ccc(C2CC(c3ccccc3)=NN2C(=O)COC(=O)/C=C/c2ccc(O)c(OC)c2)cc1 (stereo unspecified)	6	0	34*	2	1	0	7
O=C1C2C3c4ccccc4C(c4ccccc43)C2C(=O)N1Cc1ccco1 (stereo unspecified)	-24	11	24*	·	·	·	-5
COc1ccc(CC(=O)NCc2ccccc2)cc1	-6	-6	3	4	-2	-1	·
COc1ccc(-c2nnc(-c3cc4ccccc4oc3=O)o2)cc1	1	2	2	·	-2	-1	·
CCN(CC)CCCN(Cc1cc2cc3c(cc2[nH]c1=O)OCO3)C(=O)Nc1ccccc1OC	5	3	·	·	-1	0	·
COc1cc(NC(=O)Cc2nn(C)c(=O)c3ccccc23)cc(OC)c1	-13	3	21*	·	-1	-3	-5
CCc1cc(=O)oc2c3c(cc(OCC(=O)NCc4ccccn4)c12)OC(C)(C)CC3	-20	·	4	-2	0	-4	·
CN1/C(=C\C(=O)Nc2cccc(Cl)c2)C(C)(C)c2ccccc21	7	-20	20*	2	-2	-3	13
